{
  "source": "paper PMC7048954",
  "about": "(Drug Design, Development and Therapy, 2020)",
  "key": {"Huh 5.15 replicon cells": {"system": "Huh 5.15 replicon cells", "assay": "MTT assay of cellular viability and proliferation", "format": "cell-based, human", "outline": "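Replicon cells were seeded semi-confluent, attached overnight, then given compound at 10 or 20 μM or vehicle, in triplicate or quadruplicate. MTT was added at 24 and 48 h and absorbance read at 570 nm. Blanks containing vehicle plus compound were subtracted, and viable cells were expressed relative to vehicle controls.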"}, "[1]": {"system": "HCV replicon (Huh 5.15NS, sub-genomic HCV RNA genotype 1b)", "assay": "HCV RNA replication in replicon cells, real-time RT-PCR", "format": "cell-based", "details": "Hepatitis C virus, GETYPE1B, read-out: inhibition in replicon assays", "outline": "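Huh 5.15NS cells carrying subgenomic genotype 1b HCV RNA were seeded, left to attach overnight and treated in log phase for 48 h with compound (DMSO stock diluted into medium) or vehicle. Total RNA was extracted with Trizol and DNase-treated, then HCV RNA was measured by SYBR green real-time RT-PCR using ΔCT against GAPDH. EC50 came from sigmoidal regression, with 3–5 determinations per point and a known NS3-4A inhibitor as positive control.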"}, "[2]": {"molecular_target": "HCV NS3-4A protease genotype 1B (Hepatitis C virus genotype 1b, UniProt P26663)", "assay": "Recombinant NS3-4A protease FRET assay", "format": "biochemical", "details": "compared with biliverdin"}, "[3]": {"molecular_target": "NS3-4A protease A156T mutant (Hepatitis C virus genotype 1b, UniProt P26663, A1182T)", "assay": "Mutant recombinant NS3-4A protease fluorometric assay, A156T", "format": "biochemical, HCV", "details": "A156T vs WT", "outline": "(§1)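 Recombinant wild-type and mutant NS3-4A proteases were run side by side in a SensoLyte FRET assay across a range of compound concentrations. Excitation/emission of 591/622, 490/520 or 340/490 nm was chosen empirically for each compound, and parallel compound-only wells corrected for autofluorescence. Compound came from DMSO stock diluted into assay buffer, with vehicle controls.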"}, "[4]": {"molecular_target": "NS3-4A protease T54A mutant (Hepatitis C virus genotype 1b, UniProt P26663, T1080A)", "assay": "Mutant recombinant NS3-4A protease fluorometric assay, T54A", "format": "biochemical, HCV", "details": "T54A vs WT", "outline": "as §1"}, "[5]": {"molecular_target": "NS3-4A protease V36M mutant (Hepatitis C virus genotype 1b, UniProt P26663, V1062M)", "assay": "Mutant recombinant NS3-4A protease fluorometric assay, V36M", "format": "biochemical, HCV", "details": "V36M vs WT", "outline": "as §1"}, "[6]": {"system": "HCV proteins NS3-4A and core", "assay": "Western blot for HCV proteins in infected Huh 7.5 cells and Huh 5.15NS replicons", "format": "cell-based", "details": "MPP 10 µM; J6/JFH infected Huh 7.5 cells 48 hrs, Huh 5.15NS replicons 24 hrs", "outline": "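Cells in log phase were treated with compound, then lysed. HCV proteins were detected by Western blot with anti-NS3-4A antibodies and enhanced chemiluminescence.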"}, "NS3 protease [7]": {"system": "NS3 protease", "details": "compared with bilirubin; cited from earlier work"}, "NS3 protease [8]": {"system": "NS3 protease", "details": "less effective for genotype 3; cited from earlier work"}},
  "data": [
    {"smiles": "C=CC1=C(C)c2cc3[n-]c(cc4[n-]c(cc5nc(cc1n2)C(C)=C5C=C)c(C)c4CCC(=O)O)c(CCC(=O)O)c3C.[Fe+2]", "note": "[FePP, Iron protoporphyrin]", "values": [
      {"measurement": "reduction of viable cells", "setting": "Huh 5.15 replicon cells; 10 or 20 μM, by 48 hrs", "result": "12–19%"}
    ]},
    {"smiles": "CC(C)(C)OC(=O)N[C@H]1CCCCC/C=C\\[C@@H]2C[C@@]2(C(=O)NS(=O)(=O)C2CC2)NC(=O)[C@@H]2C[C@@H](OC(=O)N3Cc4cccc(F)c4C3)CN2C1=O", "note": "[Danoprevir, reference compound]", "values": [
      {"measurement": "effects on viable cells", "setting": "Huh 5.15 replicon cells; 24 or 48 hrs, concentrations equivalent or in excess of EC50", "result": "little if any effects"},
      {"measurement": "inhibition at 0.01 µM", "setting": "[1]", "result": "80 to 90", "unit": "%"}
    ]},
    {"smiles": "C=CC1=C(C)C2=Cc3c(C=C)c(C)c4[n]3[Zn][n]3c(c(C)c(CCC(=O)O)c3=CC3=NC(=C4)C(C)=C3CCC(=O)O)=CC1=N2", "note": "[ZnPP, Zn protoporphyrin]", "values": [
      {"measurement": "Ki, fold stronger than biliverdin", "setting": "[2]", "result": "10–20 fold"},
      {"measurement": "reduction of the amount of viable cells", "setting": "Huh 5.15 replicon cells; 10 or 20 μM, 24 and 48 hrs intervals", "result": "40–50%"},
      {"measurement": "inhibition of mutant protease compared to wild-type enzyme", "setting": "[3]", "result": "same fidelity as the wild-type enzyme"},
      {"measurement": "inhibition of mutant protease compared to wild-type enzyme", "setting": "[4]", "result": "same fidelity as the wild-type enzyme"},
      {"measurement": "inhibition of mutant protease compared to wild-type enzyme", "setting": "[5]", "result": "same fidelity as the wild-type enzyme"},
      {"measurement": "expression of HCV proteins NS3-4A and core (Western blot)", "setting": "[6]", "result": "decreased expression"}
    ]},
    {"smiles": "C=CC1=C(C)/C(=C/C2=NC(=C\\c3[nH]c(/C=C4\\NC(=O)C(C)=C4C=C)c(C)c3CCC(=O)O)/C(CCC(=O)O)=C2C)NC1=O", "note": "[BV, biliverdin]", "values": [
      {"measurement": "IC50 for NS3 protease, fold less than BR", "setting": "NS3 protease [7]", "result": 30, "unit": "fold"}
    ]},
    {"smiles": "C=C[C@@H]1C[C@]1(NC(=O)[C@@H]1C[C@@H]2CN1C(=O)[C@H](C(C)(C)C)NC(=O)O[C@@H]1C[C@H]1CCCCCc1nc3ccc(OC)cc3nc1O2)C(=O)NS(=O)(=O)C1CC1", "note": "[grazoprevir]", "values": [
      {"measurement": "difference in Ki, genotype 3 as compared to genotype 1", "setting": "NS3 protease [8]", "result": 90, "unit": "fold"}
    ]}
  ]
}
